According to ChEMBL document CHEMBL1153478, “Discovery of imidazo[1,2-a]pyridines as potent MCH1R antagonists” (Bioorg Med Chem Lett, 2009):

How the values were obtained:
[1] = target: T1, Melanin-concentrating hormone receptor 1 (Homo sapiens, UniProt Q99705); test: Displacement of [125I]MCH from human MCH1 receptor
How it was run: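 Competition binding on membranes from CHO cells expressing human MCH1R, with [125I]-MCH as radioligand displaced by test compounds; IC50 reported as the mean of 2 experiments.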

[2] = target: T1, Melanin-concentrating hormone receptor 1; test: Antagonist activity at human MCH1 receptor expressed in CHO cells assessed as inhibition of MCH-induced intracellular calcium level by FLIPR assay; format: functional, cell-based
[3] = Plasma concentration in Sprague-Dawley rat at 10 mg/kg, po after 2 hrs; format: ADME, organism-based; design: dose 10 mg/kg, route oral
How it was run: (§1)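 Single oral dose of 10 mg/kg given to SD rats. Plasma (µM) and brain (nmol/g) levels were measured 2 h after dosing. Values are means of 3 experiments.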

Brain = test: Drug level in Sprague-Dawley rat brain at 10 mg/kg, po after 2 hrs; format: ADME, organism-based; design: dose 10 mg/kg, route oral; conditions: in vivo; how it was run: as §1

T1 sequence (Q99705 whole entry): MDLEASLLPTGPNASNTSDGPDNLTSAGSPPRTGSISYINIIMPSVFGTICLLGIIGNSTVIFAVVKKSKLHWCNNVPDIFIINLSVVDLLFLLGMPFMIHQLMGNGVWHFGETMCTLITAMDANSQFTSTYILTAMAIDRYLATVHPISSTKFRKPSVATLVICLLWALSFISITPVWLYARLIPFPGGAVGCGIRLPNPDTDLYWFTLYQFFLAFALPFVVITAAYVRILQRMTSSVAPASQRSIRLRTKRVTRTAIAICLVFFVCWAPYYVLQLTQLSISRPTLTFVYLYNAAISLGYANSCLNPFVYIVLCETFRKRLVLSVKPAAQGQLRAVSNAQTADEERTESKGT

IC50 [1] [nM]	IC50 [2] [nM]	concentration at 2 h [3] [µM]	Drug uptake (Brain) [nmol/g]	Structure (SMILES)
7.1	–	–	–	CC(C)(C)c1cn2cc(NC(=O)c3ccc(-c4ccc(C(F)(F)F)cc4)cc3)ccc2n1
160	–	–	–	Cc1c(C2CC2)nc2ccc(NC(=O)c3ccc(-c4cnc(C(F)(F)F)nc4)cc3)cn12
20	–	–	–	CCc1c(C2CC2)nc2ccc(NC(=O)c3ccc(-c4ccc(C(F)(F)F)cc4)cc3)cn12
35	–	–	–	CC(=O)N(C)Cc1cn2cc(NC(=O)c3ccc(-c4ccc(C(F)(F)F)cc4)cc3)ccc2n1
4.4	20	5	2.5	Cc1c(C2CC2)nc2ccc(NC(=O)c3ccc(-c4ccc(F)nc4)cc3)cn12
–	26	–	–	Cc1c(C2CC2)nc2ccc(NC(=O)c3ccc(-c4ccccn4)cc3)cn12
330	–	–	–	CC(O)c1c(C2CC2)nc2ccc(NC(=O)c3ccc(-c4ccc(C(F)(F)F)cc4)cc3)cn12 (stereo not given)
11	–	–	–	CCCc1cn2cc(NC(=O)c3ccc(-c4ccc(C(F)(F)F)cc4)cc3)ccc2n1
30	–	–	–	CC(O)c1cn2cc(NC(=O)c3ccc(-c4ccc(C(F)(F)F)cc4)cc3)ccc2n1 (stereo not given)
8.2	–	–	–	O=C(Nc1ccc2nc(C3CC3)cn2c1)c1ccc(-c2ccc(C(F)(F)F)cn2)cc1
140	–	–	–	O=C(Nc1ccc2nc(C3CC3)cn2c1)c1ccc(-c2ccccn2)cc1
5.4	–	–	–	CC(C)c1cn2cc(NC(=O)c3ccc(-c4ccc(C(F)(F)F)cc4)cc3)ccc2n1
5.6	–	–	–	O=C(Nc1ccc2nc(C3CC3)cn2c1)c1ccc(-c2ccc(C(F)(F)F)cc2)cc1
4.6	–	–	–	Cc1cn2cc(NC(=O)c3ccc(-c4ccc(C(F)(F)F)cc4)cc3)ccc2n1
61	217	–	–	Cc1c(C2CC2)nc2ccc(NC(=O)c3ccc(-c4ccc(F)nc4)nc3)cn12
6.8	29	–	–	Cc1c(C2CC2)nc2ccc(NC(=O)c3ncc(-c4ccc(F)cc4)cn3)cn12
5.4	90	–	–	Cc1c(C2CC2)nc2ccc(NC(=O)c3ccc(-c4ccc(F)cn4)cc3)cn12
44	121	–	–	Cc1c(C2CC2)nc2ccc(NC(=O)c3ccc(-c4ccc(F)nc4)cn3)cn12

IC50 [1] [nM]	IC50 [2] [nM]	concentration at 2 h [3] [µM]	Drug uptake (Brain) [nmol/g]	Structure (SMILES)
17	–	–	–	CC(C)(O)c1cn2cc(NC(=O)c3ccc(-c4ccc(C(F)(F)F)cc4)cc3)ccc2n1
–	59	–	–	Cc1c(C2CC2)nc2ccc(NC(=O)c3ccc(-c4ccc(F)cc4)cn3)cn12
300	–	–	–	O=C(Nc1ccc2nccn2c1)c1ccc(-c2ccc(C(F)(F)F)cc2)cc1
320	–	–	–	CC(=O)c1c(C2CC2)nc2ccc(NC(=O)c3ccc(-c4ccc(C(F)(F)F)cc4)cc3)cn12
3.5	1000	1.4	1.6	Cc1c(C2CC2)nc2ccc(NC(=O)c3ccc(-c4ccc(C(F)(F)F)cn4)cc3)cn12
260	–	–	–	O=C(Nc1ccc2nc(C3CC3)c(C3CC3)n2c1)c1ccc(-c2ccc(C(F)(F)F)cc2)cc1
11	–	–	–	O=C(Nc1ccc2nc(C3CC3)c(CO)n2c1)c1ccc(-c2ccc(C(F)(F)F)cc2)cc1
4	94	–	–	Cc1c(C2CC2)nc2ccc(NC(=O)c3ccc(-c4ccc(F)cc4)nc3)cn12
6	122	–	–	COc1ccc(-c2ccc(C(=O)Nc3ccc4nc(C5CC5)c(C)n4c3)cc2)nc1
130	–	–	–	O=C(Nc1ccc2nc(CO)cn2c1)c1ccc(-c2ccc(C(F)(F)F)cc2)cc1
102	164	–	–	Cc1c(C2CC2)nc2ccc(NC(=O)c3ncc(-c4ccc(F)nc4)cn3)cn12
4.8	–	–	–	Cc1c(C2CC2)nc2ccc(NC(=O)c3ccc(-c4ccc(C(F)(F)F)cc4)cc3)cn12
4.8	85	–	–	Cc1ccc(-c2ccc(C(=O)Nc3ccc4nc(C5CC5)c(C)n4c3)cc2)nc1
48	94	–	–	Cc1c(C2CC2)nc2ccc(NC(=O)c3ccc(-c4ccc(S(C)(=O)=O)cn4)cc3)cn12
83	–	–	–	CN(C)Cc1cn2cc(NC(=O)c3ccc(-c4ccc(C(F)(F)F)cc4)cc3)ccc2n1
2.5	70	–	–	Cc1c(C2CC2)nc2ccc(NC(=O)c3cnc(-c4ccc(F)cc4)cn3)cn12
2.2	100	–	–	Cc1c(C2CC2)nc2ccc(NC(=O)c3ccc(-c4ccc(Cl)cn4)cc3)cn12
4	109	–	–	Cc1c(C2CC2)nc2ccc(NC(=O)c3ccc(-c4ccc(C(F)(F)F)nc4)cc3)cn12

Structure (SMILES)	IC50 [1] [nM]	IC50 [2] [nM]	concentration at 2 h [3] [µM]	Drug uptake (Brain) [nmol/g]
CCOC(=O)c1cn2cc(NC(=O)c3ccc(-c4ccc(C(F)(F)F)cc4)cc3)ccc2n1	> 1000	–	–	–
